Results reported in ChEMBL document CHEMBL1153548 (Antimicrob Agents Chemother, 2007).
In brackets after ≈: the same amount, converted by molar mass.

Experiments:
[1] = Efflux clearance from middle ear fluid to plasma in Streptococcus pneumoniae WT3-infected Chinchilla lanigera assessed as unbound Km at 40000 ug/kg, iv followed by local dose of 19 ug/kg into intra-middle ear by compartmental microdialysis; type: ADME, organism-based
[2] = Efflux clearance from middle ear fluid to plasma in Streptococcus pneumoniae WT3-infected Chinchilla lanigera assessed as unbound Km at 40000 ug/kg, iv followed by local dose of 96 ug/kg into intra-middle ear by compartmental microdialysis; type: ADME, organism-based
[3] = Efflux clearance from middle ear fluid to plasma in Chinchilla lanigera assessed as unbound Km at 40000 ug/kg, iv followed by local dose of 19 ug/kg into intra-middle ear by compartmental microdialysis; type: ADME, organism-based
[4] = Efflux clearance from middle ear fluid to plasma in Chinchilla lanigera assessed as unbound Km at 40000 ug/kg, iv followed by local dose of 13 ug/kg into intra-middle ear by compartmental microdialysis; type: ADME, organism-based
[5] = Efflux clearance from middle ear fluid to plasma in Chinchilla lanigera assessed as unbound Km at 40000 ug/kg, iv followed by local dose of 66 ug/kg into intra-middle ear by compartmental microdialysis; type: ADME, organism-based
[6] = Efflux clearance from middle ear fluid to plasma in Chinchilla lanigera assessed as unbound Km at 40000 ug/kg, iv followed by local dose of […] into intra-middle ear by compartmental microdialysis; type: ADME, organism-based
[7] = Efflux clearance from middle ear fluid to plasma in Chinchilla lanigera assessed as unbound Km at 15000 ug/kg, iv followed by local dose of 164 ug/kg into intra-middle ear by compartmental microdialysis; type: ADME, organism-based
Streptococcus pneumoniae [8] = assay: Antimicrobial activity against amoxicillin-resistant Streptococcus pneumoniae; type: functional
Streptococcus pneumoniae [9] = assay: Antimicrobial activity against Streptococcus pneumoniae WT3 infected in bolus iv dosed Chinchilla lanigera assessed as log reduction in bacterial count within 10 hrs of additional local drug administration into intra-middle ear; type: functional
Outline: (§1)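 Awake chinchillas with 50 CFU S. pneumoniae WT3 in 100 µl PBS inoculated into both middle ear bullae. […] MEF (30-100 µl) was drawn at 1 h predose and at 1, 2, 5, 8 and 10 h. It was serially diluted and plated on 5% sheep blood agar at 37°C under 10% CO2, with counts read at 24 and 48 h. Detection threshold was 25 CFU/ml.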

Streptococcus pneumoniae [10] = assay: Antimicrobial activity against amoxicillin-intermediate resistant Streptococcus pneumoniae; type: functional
[11] = Terminal half life in Chinchilla lanigera at 40 mg/kg, iv; type: ADME, organism-based; set-up: dose 40 mg/kg, route intravenous; settings: in vivo, read-out: beta t1/2 (converted)
Outline: (§2)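 Conscious, freely moving chinchillas were cannulated in the femoral artery and jugular vein. […] Arterial plasma was taken predose, at time zero and at 10-12 points up to 180 min, then stored at –60°C. Unbound drug was measured by ultrafiltration (1,500 x g, 15 min, 37°C) followed by C18 solid-phase extraction and HPLC.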

[12] = Terminal half life in Chinchilla lanigera at 15 mg/kg, iv; type: ADME, organism-based; set-up: dose 15 mg/kg, route intravenous; settings: in vivo, read-out: beta t1/2 (converted); outline: as §2
[13] = Cmax in Chinchilla lanigera at 40 mg/kg, iv followed by local dose of 13 to 235 ug/kg into intra-middle ear; type: ADME, organism-based; set-up: dose 40 mg/kg, route intravenous; settings: in vivo; outline: as §2
[14] = Cmax in Chinchilla lanigera at 15 mg/kg, iv followed by local dose of 13 to 235 ug/kg into intra-middle ear; type: ADME, organism-based; set-up: dose 15 mg/kg, route intravenous; settings: in vivo; outline: as §2
Streptococcus pneumoniae [15] = assay: Antimicrobial activity against Streptococcus pneumoniae WT3 infected in bolus iv dosed Chinchilla lanigera assessed as log reduction in bacterial count within 5 hrs of additional local drug administration into intra-middle ear; type: functional; outline: as §1

`CC1(C)S[C@@H]2[C@H](NC(=O)[C@H](N)c3ccc(O)cc3)C(=O)N2[C@H]1C(=O)O` [AMOXICILLIN] gave a Km [1] of 35.9 µg/mL, a Km [2] of 48.6 µg/mL and a Km [3] of 34 µg/mL. It also gave a Km [4] of 4.5 µg/mL, a Km [5] of 54.9 µg/mL and a Km [6] of 9.3 µg/mL. For the same compound, the Km [7] was 17.8 µg/mL, the MIC (Streptococcus pneumoniae [8]) was 8 µg/mL (≈ 21.9 µM) and the Activity (Streptococcus pneumoniae [9]) was 2. For the same compound, the MIC (Streptococcus pneumoniae [10]) was 1 µg/mL (≈ 2.74 µM), the half-life [11] was 18 min and the half-life [12] was 18 min. The Cmax [13] was 8.8 µg/mL, the Cmax [14] was 111 µg/mL and the Activity (Streptococcus pneumoniae [15]) was 5.
